The values that follow come from ChEMBL document CHEMBL2057112, “Enamino-oxindole HIV protease inhibitors” (Bioorg Med Chem Lett, 2012).

Assay [1] is described as follows: Inhibition of wild type Human immunodeficiency virus protease expressed in Escherichia coli using ArgGlu(EDANS)SerGlnAsnTyrProIleValGlnLys(DABCYL)Arg as substrate preincubated with compound for 0.5 to 1 min measured by fluorometric analysis at pH 6.5.
Assay [2] can be described thus: Inhibition of Human immunodeficiency virus protease M8 mutant expressed in Escherichia coli using ArgGlu(EDANS)SerGlnAsnTyrProIleValGlnLys(DABCYL)Arg as substrate preincubated with compound for 0.5 to 1 min measured by fluorometric analysis at pH 6.5.
Assay [3] in a line: Inhibition of Human immunodeficiency virus protease M9 mutant expressed in Escherichia coli using ArgGlu(EDANS)SerGlnAsnTyrProIleValGlnLys(DABCYL)Arg as substrate preincubated with compound for 0.5 to 1 min measured by fluorometric analysis at pH 6.5.
A short description of assay [4]: Inhibition of Human immunodeficiency virus protease M10 mutant expressed in Escherichia coli using ArgGlu(EDANS)SerGlnAsnTyrProIleValGlnLys(DABCYL)Arg as substrate preincubated with compound for 0.5 to 1 min measured by fluorometric analysis at pH 6.5.
In assay [5] the test system is Human immunodeficiency virus 1. The assay can be described thus: Antiviral activity against Human immunodeficiency virus 1 HXB2 expressing wild type protease infected in human MT4 cells after 5 days by MTT assay. The format is functional, organism-based. To be noted: Human immunodeficiency virus 1, HXB2, MT4, 120 h. For orientation: Tetrazolium assays rely on reduction of a dye to a coloured formazan, in cell work by metabolically active cells.

Assay [6] concerns Human immunodeficiency virus 1. Description: Antiviral activity against Human immunodeficiency virus 1 HXB2 expressing protease M8 mutant infected in human MT4 cells after 5 days by MTT assay. The format is functional, organism-based. Particulars: Human immunodeficiency virus 1, HXB2, MT4, 120 h.
Assay [7] deals with Human immunodeficiency virus 1. Description: Antiviral activity against Human immunodeficiency virus 1 HXB2 expressing protease M9 mutant infected in human MT4 cells after 5 days by MTT assay. The format is functional, organism-based. To be noted: Human immunodeficiency virus 1, HXB2, MT4, 120 h.
Assay [8] has as its system Human immunodeficiency virus 1. Description: Antiviral activity against Human immunodeficiency virus 1 HXB2 expressing protease M10 mutant infected in human MT4 cells after 5 days by MTT assay. The format is functional, organism-based. Particulars: Human immunodeficiency virus 1, HXB2, MT4, 120 h.
Assay [9] has as its system Human immunodeficiency virus 1. The assay can be described thus: Antiviral activity against Human immunodeficiency virus 1 HXB2 expressing protease M3 mutant infected in human MT4 cells after 5 days by MTT assay. The format is functional, organism-based. Particulars: Human immunodeficiency virus 1, HXB2, MT4, 120 h. A digest of the protocol:
(§1)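 MT-4 cells (AIDS Research and Reference Reagent Program) exposed to 50% tissue culture infective doses (TCID₅₀) of virus with various concentrations of test compound for 5 days. MTT solution then added and absorbance measured. Mutant strains carry 10–17 resistance mutations with phenotypic resistance to marketed PIs; all include I84V except M7. IC₅₀ reported.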

Assay [10] relates to Human immunodeficiency virus 1. Description: Antiviral activity against Human immunodeficiency virus 1 HXB2 expressing protease M4 mutant infected in human MT4 cells after 5 days by MTT assay. Particulars: Human immunodeficiency virus 1, HXB2, MT4, 120 h. The format is functional, organism-based. A digest of the protocol:
as §1

Assay [11] has as its system Human immunodeficiency virus 1. Description: Antiviral activity against Human immunodeficiency virus 1 HXB2 expressing protease M5 mutant infected in human MT4 cells after 5 days by MTT assay. The format is functional, organism-based. Particulars: Human immunodeficiency virus 1, HXB2, MT4, 120 h. A digest of the protocol:
as §1

For assay [12], the system named is Human immunodeficiency virus 1. The assay can be described thus: Antiviral activity against Human immunodeficiency virus 1 HXB2 expressing protease M6 mutant infected in human MT4 cells after 5 days by MTT assay. The format is functional, organism-based. To be noted: Human immunodeficiency virus 1, HXB2, MT4, 120 h. A digest of the protocol:
as §1

The subject of assay [13] is Human immunodeficiency virus 1. Description: Antiviral activity against Human immunodeficiency virus 1 HXB2 expressing protease M7 mutant infected in human MT4 cells after 5 days by MTT assay. The format is functional, organism-based. To be noted: Human immunodeficiency virus 1, HXB2, MT4, 120 h. A digest of the protocol: as §1

Bounds are passed on as bounds.

Take `CC(C)CN(C[C@@H](O)[C@H](Cc1ccccc1)NC(=O)O[C@H]1CO[C@H]2OCC[C@H]21)S(=O)(=O)c1ccc(N)cc1`: the Ki (commonly the equilibrium dissociation constant of an inhibitor or competing ligand from its target) in [1] was below 0.1 nM; in assay [2] it was 0.25 nM; in assay [3] it was below 0.3 nM; in assay [4] it was 1 nM. The IC50 – broadly, the concentration that inhibits the measured activity by half – worked out at 3 nM in [5]; 16 nM in [6]; 25 nM in assay [7]; 130 nM in assay [8]; 11 nM in [9]; 30 nM in assay [10]. Besides, the IC50 in assay [11] amounted to 22 nM; in assay [12], 10 nM; in [13], 3.2 nM.
Turning to `CC(C)CN(C[C@@H](O)[C@H](Cc1ccccc1)NC(=O)O[C@H]1CO[C@H]2OCC[C@H]21)S(=O)(=O)c1ccc2c(c1)CCN2`, the Ki in assay [1] was 0.12 nM; in assay [2], 0.63 nM; in assay [3], 1.5 nM; in assay [4] it was 10 nM. For the same compound, the IC50 in assay [5] was found to be 3.9 nM; in assay [6], 107 nM; in assay [7], 190 nM; in assay [8] it was 1700 nM; in [9], 80 nM; in [10], 175 nM. The results for the IC50 in assay [11], in [12] and in assay [13] were 120 nM, 30 nM and 7.5 nM, respectively.
As to `CC(C)CNC=C1C(=O)Nc2ccc(S(=O)(=O)N(CC(C)C)C[C@@H](O)[C@H](Cc3ccccc3)NC(=O)O[C@H]3CO[C@H]4OCC[C@H]43)cc21` (mixture of isomers), the Ki in assay [1] is below 0.1 nM; in [3] it was below 0.3 nM; in assay [4], below 1 nM. For the same compound, the 50% inhibitory concentration (IC50) came out at 7.5 nM in assay [5]; 16 nM in assay [6]; 9.5 nM in assay [7]; 33 nM in assay [8]; 8 nM in assay [9]; 15 nM in assay [10]. In addition, the results for the IC50 in [11], in assay [12] and in assay [13] were 9 nM, 9 nM and 2.1 nM, respectively.
For the compound `CC(N)=C1C(=O)Nc2ccc(S(=O)(=O)N(CC(C)C)C[C@@H](O)[C@H](Cc3ccccc3)NC(=O)O[C@H]3CO[C@H]4OCC[C@H]43)cc21` (mixture of isomers), the values for the inhibitory constant (Ki) in [1], in assay [3] and in assay [4] were below 0.1 nM, below 0.3 nM and below 1 nM, respectively. In addition, the IC50 in assay [5] came to 64 nM; in assay [6], 70 nM; in [7], 60 nM; in assay [8], 60 nM; in [9], 70 nM; in [10], 70 nM. The values for the IC50 in assay [11], in assay [12] and in assay [13] were 75 nM, 65 nM and 30 nM, respectively.
As to `CNC(C)=C1C(=O)Nc2ccc(S(=O)(=O)N(CC(C)C)C[C@@H](O)[C@H](Cc3ccccc3)NC(=O)O[C@H]3CO[C@H]4OCC[C@H]43)cc21` (mixture of isomers), the values for the Ki in assay [1], in assay [3] and in [4] were below 0.1 nM, below 0.3 nM and below 1 nM, respectively. The IC50 in [5] came out at 10 nM; in assay [6], 29 nM; in [7], 17 nM; in assay [8] it was 56 nM; in assay [9], 12 nM; in assay [10], 16 nM. Besides, the IC50 amounted to 18 nM in [11], 20 nM in assay [12] and 5 nM in assay [13].
Regarding `CCCNC=C1C(=O)Nc2ccc(S(=O)(=O)N(CC(C)C)C[C@@H](O)[C@H](Cc3ccccc3)NC(=O)O[C@H]3CO[C@H]4OCC[C@H]43)cc21` (mixture of isomers), the Ki in [1] is 0.12 nM; in assay [2] it was below 0.1 nM; in [3], below 0.3 nM; in [4], below 1 nM. The IC50 came out at 30 nM in assay [5], 40 nM in [7], 120 nM in [8] and 40 nM in [9].
In the case of `CCCCNC=C1C(=O)Nc2ccc(S(=O)(=O)N(CC(C)C)C[C@@H](O)[C@H](Cc3ccccc3)NC(=O)O[C@H]3CO[C@H]4OCC[C@H]43)cc21` (mixture of isomers), the results for the Ki in [1], in [3] and in [4] were below 0.1 nM, below 0.3 nM and below 1 nM, respectively. Moreover, the half-maximal inhibitory concentration (IC50) is 13 nM in assay [5]; 25 nM in assay [6]; 11 nM in assay [7]; 40 nM in assay [8]; 15 nM in assay [9]; 28 nM in assay [10]. In addition, the IC50 amounted to 18 nM in [11], 32 nM in assay [12] and 5 nM in assay [13].
In the case of `CC(C)CN(C[C@@H](O)[C@H](Cc1ccccc1)NC(=O)O[C@H]1CO[C@H]2OCC[C@H]21)S(=O)(=O)c1ccc2c(c1)C(=CNCc1ccc3ccccc3n1)C(=O)N2` (mixture of isomers), the inhibition constant Ki in assay [1] is 0.1 nM; in assay [2], below 0.1 nM; in assay [3], below 0.3 nM; in assay [4] it was below 1 nM. The IC50 worked out at 35 nM in assay [5]; 34 nM in [6]; 23 nM in assay [7]; 27 nM in [8]; 21 nM in [9]; 40 nM in assay [10]. In addition, 25 nM corresponded to half-maximal inhibition in [12] (IC50).
In the case of `CC(C)CN(C[C@@H](O)[C@H](Cc1ccccc1)NC(=O)O[C@H]1CO[C@H]2OCC[C@H]21)S(=O)(=O)c1ccc2c(c1)C(=CNCc1ccccc1)C(=O)N2` (mixture of isomers), the figures for the inhibition constant (Ki) in [1], in assay [3] and in assay [4] were below 0.1 nM, below 0.3 nM and below 1 nM, respectively. For the same compound, the concentration for half-maximal inhibition (IC50) in assay [5] was 14 nM; in [6], 35 nM; in assay [8] it was 30 nM; in [9], 13 nM; in assay [10] it was 20 nM; in [11], 20 nM. Besides, the IC50 in assay [12] is 18 nM; in assay [13] it was 4.1 nM.
In the case of `CC(C)CN(C[C@@H](O)[C@H](Cc1ccccc1)NC(=O)O[C@H]1CO[C@H]2OCC[C@H]21)S(=O)(=O)c1ccc2c(c1)C(=CNCC1CCCCC1)C(=O)N2` (mixture of isomers), the Ki is below 0.1 nM in assay [1], 0.16 nM in assay [2], below 0.3 nM in [3] and below 1 nM in [4]. In addition, the half-maximal inhibitory concentration (IC50) in assay [5] came to 9.7 nM; in [6], 27 nM; in assay [7], 9 nM; in assay [8], 40 nM; in assay [9], 21 nM; in assay [10] it was 30 nM. Also, the IC50 in assay [11] stood at 18 nM; in assay [12] it was 25 nM.
As to `CC(C)CN(C[C@@H](O)[C@H](Cc1ccccc1)NC(=O)O[C@H]1CO[C@H]2OCC[C@H]21)S(=O)(=O)c1ccc2c(c1)C(=CNCCC(C)(C)C)C(=O)N2` (mixture of isomers), the inhibitory constant (Ki) was below 0.1 nM in [1], below 0.3 nM in [3] and below 1 nM in assay [4]. Also, the IC50 in assay [5] was 11 nM; in assay [6] it was 23 nM; in assay [8], 32 nM; in assay [9], 19 nM; in [10], 25 nM; in assay [11] it was 17 nM. Moreover, the IC50 stood at 24 nM in assay [12] and 3.2 nM in assay [13].
For the compound `CC(C)CN(C[C@@H](O)[C@H](Cc1ccccc1)NC(=O)O[C@H]1CO[C@H]2OCC[C@H]21)S(=O)(=O)c1ccc2c(c1)C(=CNCC(C)(C)C)C(=O)N2` (mixture of isomers), the inhibition constant (Ki) is below 0.1 nM in [1], below 0.3 nM in assay [3] and below 1 nM in assay [4]. Also, the IC50 in assay [5] amounted to 4.5 nM; in assay [6], 13 nM; in assay [7], 9.5 nM; in assay [8], 27 nM; in assay [9], 8 nM; in assay [10] it was 8.8 nM. The concentration for half-maximal inhibition (IC50) in assay [11] stood at 7 nM; in [12], 6 nM; in [13], 1.5 nM.
With `CC(C)CN(C[C@@H](O)[C@H](Cc1ccccc1)NC(=O)O[C@H]1CO[C@H]2OCC[C@H]21)S(=O)(=O)c1ccc2c(c1)C(=CNC1CCC1)C(=O)N2` (mixture of isomers), the inhibition constant Ki in [1] is below 0.1 nM; in assay [3], below 0.3 nM; in [4], 1.2 nM. Besides, the concentration for half-maximal inhibition (IC50) in [5] was found to be 17 nM; in [6], 30 nM; in [7], 31 nM; in assay [8] it was 115 nM; in [9], 31 nM; in assay [10], 36 nM. For the same compound, the 50% inhibitory concentration (IC50) in [11] came out at 33 nM; in [12], 32 nM; in assay [13] it was 7 nM.
